ChEMBL document CHEMBL4715841, “Discovery of dihydropyrazino-benzimidazole derivatives as metabotropic glutamate receptor-2 (mGluR2) positive allosteric modulators (PAMs)” (Eur J Med Chem, 2020)

target: Cytochrome P450 2C19 (Homo sapiens, UniProt P33261); assay: Inhibition of CYP2C19 (unknown origin); format: ADME
How it was run: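 Isoform-specific CYP450 inhibition, reported as IC50 in µM.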

Cytochrome P450 2C19, sequence (P33261 whole entry, canonical isoform): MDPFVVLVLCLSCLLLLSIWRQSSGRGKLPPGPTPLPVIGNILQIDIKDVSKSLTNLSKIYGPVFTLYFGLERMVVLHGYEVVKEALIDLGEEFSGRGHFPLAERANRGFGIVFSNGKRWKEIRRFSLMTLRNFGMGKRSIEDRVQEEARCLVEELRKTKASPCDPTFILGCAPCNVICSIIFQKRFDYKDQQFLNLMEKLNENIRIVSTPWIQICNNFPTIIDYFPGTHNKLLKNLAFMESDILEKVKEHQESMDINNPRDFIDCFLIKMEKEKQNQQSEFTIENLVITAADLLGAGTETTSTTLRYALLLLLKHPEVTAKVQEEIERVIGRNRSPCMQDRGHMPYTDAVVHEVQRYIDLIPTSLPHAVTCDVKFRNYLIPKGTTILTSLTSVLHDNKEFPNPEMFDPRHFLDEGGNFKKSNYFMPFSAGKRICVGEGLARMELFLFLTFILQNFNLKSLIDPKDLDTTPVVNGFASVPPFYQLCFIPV

IC50 | SMILES
> 10000 nM | O=C1c2nc3ccccc3n2CCN1CCCCOc1ccc(OC(F)(F)F)cc1

target: Metabotropic glutamate receptor 2 (Homo sapiens, UniProt Q14416)
Sequence (Q14416 whole entry): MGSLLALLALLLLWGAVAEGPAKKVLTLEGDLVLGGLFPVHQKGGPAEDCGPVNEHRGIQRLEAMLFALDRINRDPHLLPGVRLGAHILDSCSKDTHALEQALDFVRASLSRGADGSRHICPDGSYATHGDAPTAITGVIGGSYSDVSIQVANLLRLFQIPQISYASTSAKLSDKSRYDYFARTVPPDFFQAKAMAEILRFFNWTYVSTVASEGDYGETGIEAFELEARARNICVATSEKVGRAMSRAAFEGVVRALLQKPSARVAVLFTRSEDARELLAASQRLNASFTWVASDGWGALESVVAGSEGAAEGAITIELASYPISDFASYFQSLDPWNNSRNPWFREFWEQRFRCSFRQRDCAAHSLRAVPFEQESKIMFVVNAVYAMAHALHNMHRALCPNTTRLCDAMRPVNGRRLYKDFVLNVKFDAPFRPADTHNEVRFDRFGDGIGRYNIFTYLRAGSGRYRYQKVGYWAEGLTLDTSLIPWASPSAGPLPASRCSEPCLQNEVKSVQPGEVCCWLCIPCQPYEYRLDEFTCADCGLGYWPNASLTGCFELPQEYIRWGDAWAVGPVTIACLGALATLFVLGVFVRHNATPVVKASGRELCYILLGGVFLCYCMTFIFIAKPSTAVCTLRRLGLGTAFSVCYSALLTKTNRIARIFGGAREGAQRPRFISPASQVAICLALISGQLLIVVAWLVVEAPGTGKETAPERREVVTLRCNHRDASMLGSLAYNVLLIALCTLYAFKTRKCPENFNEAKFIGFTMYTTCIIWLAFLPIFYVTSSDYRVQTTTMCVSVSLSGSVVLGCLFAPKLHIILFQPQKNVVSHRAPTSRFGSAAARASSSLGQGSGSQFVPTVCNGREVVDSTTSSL

EC50 | SMILES
870 nM | COc1ccccc1C1CCN(Cc2nc3ccccc3n2C)CC1
420 nM | c1ccc(CCCCN2CCn3c(nc4ccccc43)C2)cc1
540 nM | Fc1cc(Cl)ccc1CCCCN1CCn2c(nc3ccccc32)C1
4700 nM | Fc1cccc(CCN2CCn3c(nc4ccccc43)C2)c1
340 nM | Fc1ccc(CCCCN2CCn3c(nc4ccccc43)C2)c(F)c1
50 nM | O=C1c2nc3ccccc3n2CCN1CCCCOc1ccc(F)cc1Br
970 nM | Fc1cc(C(F)(F)F)ccc1CCCCN1CCn2c(nc3ccccc32)C1
130 nM | c1ccc(CCCCCN2CCn3c(nc4ccccc43)C2)cc1
2280 nM | COc1ccc(CCCCN2CCn3c(nc4ccccc43)C2)cc1
170 nM | Fc1ccc(OCCCN2CCn3c(nc4ccccc43)C2)cc1Cl
2430 nM | Cc1ccc(CCN2CCn3c(nc4ccccc43)C2)cc1
90 nM | Fc1ccc(SCCCN2CCn3c(nc4ccccc43)C2)cc1F
90 nM | Cc1ccccc1OCCCCN1CCn2c(nc3ccccc32)C1=O
2740 nM | COc1ccc(CCN2CCn3c(nc4ccccc43)C2)cc1
350 nM | Fc1ccc(SCCCN2CCn3c(nc4ccccc43)C2)c(F)c1
540 nM | Fc1ccc(OCCCN2CCn3c(nc4ccccc43)C2)cc1F
70 nM | O=C1c2nc3ccccc3n2CCN1CCCCOc1ccc(Cl)cc1
90 nM | O=C1c2nc3ccccc3n2CCN1CCCOc1ccc(Cl)c(Cl)c1
50 nM | O=C1c2nc3ccccc3n2CCN1CCCCOc1ccc(F)cc1F
260 nM | c1ccc(SCCCN2CCn3c(nc4ccccc43)C2)cc1
1210 nM | COc1ccc(CCCCN2CCn3c(nc4ccccc43)C2)c(F)c1
550 nM | Clc1ccc(SCCCN2CCn3c(nc4ccccc43)C2)cc1
2400 nM | N#Cc1ccc(CCCCN2CCn3c(nc4ccccc43)C2)cc1
320 nM | Fc1ccc(SCCCN2CCn3c(nc4ccccc43)C2)cc1
40 nM | O=C1c2nc3ccccc3n2CCN1CCCCOc1ccc(C(F)(F)F)cc1
70 nM | Clc1ccc(OCCCN2CCn3c(nc4ccccc43)C2)cc1Cl
270 nM | Brc1ccc(SCCCN2CCn3c(nc4ccccc43)C2)cc1
130 nM | Cn1c(CN2CCC(c3ccccc3F)CC2)nc2ccccc21
